Laboratory results from PMC6398604 (Journal of medicinal chemistry, 2018).

Key:
[1] = Rat biomarker assay: inhibitor concentrations in plasma, brain and CSF; assay type: in vivo; settings: for concentration at 4 h: male, Sprague Dawley, CSF, oral, 10 mg/kg, Free CSF, 4 hours after 10mg/kg oral dose, corrected for non-specific binding to CSF
[2] = cited from earlier work
[3] = cited from earlier work; remark: listed apart in the source
Human MB-COMT = target: T1, Human MB-COMT (Homo sapiens, UniProt P21964); assay: MTase Glo Methyltransferase assay, MB-COMT; assay type: biochemical
T1 sequence (P21964 1-271): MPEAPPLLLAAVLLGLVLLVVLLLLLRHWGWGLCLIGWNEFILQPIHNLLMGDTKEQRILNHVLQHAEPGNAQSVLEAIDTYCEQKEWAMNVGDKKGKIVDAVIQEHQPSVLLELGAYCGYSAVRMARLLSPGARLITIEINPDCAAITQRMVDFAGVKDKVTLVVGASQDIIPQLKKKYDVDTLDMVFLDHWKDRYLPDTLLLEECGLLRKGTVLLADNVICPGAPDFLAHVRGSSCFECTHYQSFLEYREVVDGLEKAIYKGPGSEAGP

Rat pharmacokinetics = assay type: in vivo; settings: for clearance: rat, plasma, iv, 1 mg/kg; for rat PK profile (in words): rat PK studies
rat hepatocytes = assay: Hepatocyte stability; assay type: in vitro ADME
[4] = Mouse Blood-Brain Barrier; assay type: in vivo; settings: 10 mg/kg ip, mice
Summary of the method: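 Male C57BL/6J mice (8 weeks) were habituated and handled before dosing. Test compound was suspended in 0.1% Tween80, 0.1% silicone antifoam and 1% methylcellulose in water, then given once ip at 10 mg/kg (10 mL/kg). At 5, 15 or 60 min, mice under isoflurane gave cardiac blood (Li-heparin) and were PBS-perfused. Plasma was spun 2000 rpm, 4°C, 15 min. Brain was homogenised in 4x (w/v) PBS pH 7.4 for total levels.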

P-glycoprotein = P-glycoprotein (Homo sapiens, UniProt P08183); assay: P-gp efflux ratio in P-glycoprotein expressing MDCK cells; assay type: in vitro ADME
[5] = Non-specific binding to CSF by equilibrium dialysis; assay type: in vitro ADME; settings: pooled rat CSF, 2 μM testing concentration
[6] = test system: dopamine metabolites HVA and DOPAC in rat CSF (COMT); assay: Rat biomarker assay: HVA and DOPAC in CSF; assay type: in vivo; settings: 4 hours after 10 mpk oral
P-gp = P-gp (Homo sapiens, UniProt P08183); assay: Transporter susceptibility and inhibitory activity, P-gp; assay type: in vitro ADME; settings: data not shown
BCRP = target: T2, BCRP (Homo sapiens, UniProt Q9UNQ0); assay: Transporter susceptibility and inhibitory activity, BCRP; assay type: in vitro ADME; settings: data not shown
T2 sequence (Q9UNQ0 1-655): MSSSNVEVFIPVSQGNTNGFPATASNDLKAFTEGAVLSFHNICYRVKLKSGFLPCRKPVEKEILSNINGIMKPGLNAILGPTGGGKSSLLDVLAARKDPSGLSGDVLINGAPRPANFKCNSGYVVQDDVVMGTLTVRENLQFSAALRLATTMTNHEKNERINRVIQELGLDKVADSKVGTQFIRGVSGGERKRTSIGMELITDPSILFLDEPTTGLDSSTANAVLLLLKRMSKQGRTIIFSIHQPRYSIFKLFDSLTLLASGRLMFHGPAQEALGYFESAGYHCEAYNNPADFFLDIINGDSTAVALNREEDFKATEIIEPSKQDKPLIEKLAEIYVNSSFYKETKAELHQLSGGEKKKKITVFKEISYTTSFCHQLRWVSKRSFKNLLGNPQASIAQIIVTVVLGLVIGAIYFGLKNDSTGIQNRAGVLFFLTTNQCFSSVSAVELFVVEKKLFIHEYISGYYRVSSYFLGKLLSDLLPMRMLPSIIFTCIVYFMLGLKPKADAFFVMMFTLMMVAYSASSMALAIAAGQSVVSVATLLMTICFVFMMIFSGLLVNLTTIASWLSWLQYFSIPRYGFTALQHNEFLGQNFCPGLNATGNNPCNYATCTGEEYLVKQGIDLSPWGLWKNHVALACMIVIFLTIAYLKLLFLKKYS

MRP2 = MRP2 (Homo sapiens, UniProt Q92887); assay: Transporter susceptibility and inhibitory activity, MRP2; assay type: in vitro ADME; settings: data not shown
Sequence of MRP2 (Q92887 whole entry, species assumed): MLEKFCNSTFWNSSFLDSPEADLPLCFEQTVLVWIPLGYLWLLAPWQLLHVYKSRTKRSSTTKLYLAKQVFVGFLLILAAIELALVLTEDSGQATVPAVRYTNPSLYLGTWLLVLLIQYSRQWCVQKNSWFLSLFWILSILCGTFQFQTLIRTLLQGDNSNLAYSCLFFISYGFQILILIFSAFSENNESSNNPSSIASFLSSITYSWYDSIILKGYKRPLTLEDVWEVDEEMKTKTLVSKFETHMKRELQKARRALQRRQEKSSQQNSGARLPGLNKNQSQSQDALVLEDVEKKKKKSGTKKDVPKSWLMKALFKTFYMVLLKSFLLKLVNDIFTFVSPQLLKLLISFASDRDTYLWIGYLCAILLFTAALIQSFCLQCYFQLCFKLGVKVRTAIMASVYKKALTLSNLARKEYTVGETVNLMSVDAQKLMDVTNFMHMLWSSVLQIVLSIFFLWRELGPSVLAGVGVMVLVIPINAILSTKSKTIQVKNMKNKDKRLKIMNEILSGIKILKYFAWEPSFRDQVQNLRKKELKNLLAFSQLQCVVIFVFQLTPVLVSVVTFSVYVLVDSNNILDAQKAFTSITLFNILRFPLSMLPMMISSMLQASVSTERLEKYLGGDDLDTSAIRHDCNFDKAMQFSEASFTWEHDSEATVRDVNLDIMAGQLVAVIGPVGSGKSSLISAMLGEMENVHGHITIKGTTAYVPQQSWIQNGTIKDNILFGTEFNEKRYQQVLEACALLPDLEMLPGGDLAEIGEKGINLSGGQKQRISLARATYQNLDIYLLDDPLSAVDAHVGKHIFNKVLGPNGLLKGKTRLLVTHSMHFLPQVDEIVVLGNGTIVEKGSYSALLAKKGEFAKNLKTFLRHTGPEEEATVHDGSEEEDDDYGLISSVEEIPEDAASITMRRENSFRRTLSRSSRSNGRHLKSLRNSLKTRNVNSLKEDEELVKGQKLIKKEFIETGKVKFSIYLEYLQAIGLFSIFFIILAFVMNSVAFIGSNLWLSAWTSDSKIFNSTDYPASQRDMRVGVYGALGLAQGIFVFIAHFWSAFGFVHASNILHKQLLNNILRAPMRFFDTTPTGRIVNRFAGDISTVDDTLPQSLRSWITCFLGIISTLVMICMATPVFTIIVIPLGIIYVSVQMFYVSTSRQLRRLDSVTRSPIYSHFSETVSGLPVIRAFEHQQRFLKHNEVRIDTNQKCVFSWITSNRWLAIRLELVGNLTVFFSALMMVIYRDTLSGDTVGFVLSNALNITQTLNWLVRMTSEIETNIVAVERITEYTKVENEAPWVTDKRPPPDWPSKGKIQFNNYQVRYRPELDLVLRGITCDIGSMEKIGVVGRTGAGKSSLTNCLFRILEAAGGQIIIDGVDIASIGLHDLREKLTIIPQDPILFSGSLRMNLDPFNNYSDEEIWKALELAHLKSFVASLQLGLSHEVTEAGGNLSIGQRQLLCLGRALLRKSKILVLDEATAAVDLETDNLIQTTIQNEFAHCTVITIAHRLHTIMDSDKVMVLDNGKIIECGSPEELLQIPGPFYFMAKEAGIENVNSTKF

Sequence of P-glycoprotein (P08183 whole entry): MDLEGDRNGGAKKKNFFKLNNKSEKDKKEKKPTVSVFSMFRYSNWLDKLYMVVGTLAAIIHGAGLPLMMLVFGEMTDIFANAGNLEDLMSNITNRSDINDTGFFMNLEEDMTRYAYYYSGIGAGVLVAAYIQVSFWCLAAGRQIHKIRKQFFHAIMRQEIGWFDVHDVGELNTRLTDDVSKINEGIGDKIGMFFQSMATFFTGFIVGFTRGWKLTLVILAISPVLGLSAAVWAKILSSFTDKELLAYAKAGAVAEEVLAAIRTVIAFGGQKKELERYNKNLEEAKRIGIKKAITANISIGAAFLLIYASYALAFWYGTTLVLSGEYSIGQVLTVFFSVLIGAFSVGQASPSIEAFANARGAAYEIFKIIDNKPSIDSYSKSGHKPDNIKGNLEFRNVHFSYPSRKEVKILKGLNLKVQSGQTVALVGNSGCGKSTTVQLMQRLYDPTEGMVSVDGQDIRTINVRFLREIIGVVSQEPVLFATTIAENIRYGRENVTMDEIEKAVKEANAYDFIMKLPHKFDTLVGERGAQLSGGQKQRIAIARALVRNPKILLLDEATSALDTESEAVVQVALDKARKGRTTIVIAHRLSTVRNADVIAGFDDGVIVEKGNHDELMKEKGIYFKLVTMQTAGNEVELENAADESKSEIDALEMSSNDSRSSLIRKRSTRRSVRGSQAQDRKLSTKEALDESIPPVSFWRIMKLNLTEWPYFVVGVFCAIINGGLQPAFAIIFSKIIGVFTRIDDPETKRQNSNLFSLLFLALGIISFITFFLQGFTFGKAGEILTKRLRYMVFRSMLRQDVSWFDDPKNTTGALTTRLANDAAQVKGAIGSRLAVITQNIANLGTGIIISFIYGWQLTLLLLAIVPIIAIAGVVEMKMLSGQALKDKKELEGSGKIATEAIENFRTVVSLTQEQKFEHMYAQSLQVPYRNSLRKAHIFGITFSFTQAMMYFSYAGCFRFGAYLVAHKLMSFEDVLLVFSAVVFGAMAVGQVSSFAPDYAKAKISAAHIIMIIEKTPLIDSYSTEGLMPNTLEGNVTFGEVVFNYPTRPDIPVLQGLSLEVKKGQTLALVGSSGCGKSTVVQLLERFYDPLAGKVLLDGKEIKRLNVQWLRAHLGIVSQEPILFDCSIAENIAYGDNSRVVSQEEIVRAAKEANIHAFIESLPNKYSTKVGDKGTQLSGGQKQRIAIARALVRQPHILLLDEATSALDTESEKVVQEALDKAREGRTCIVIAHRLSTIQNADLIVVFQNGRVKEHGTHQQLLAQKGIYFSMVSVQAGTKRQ
Sequence of P-gp (P08183 whole entry): as above

## Cc1ccc(C(=O)c2cc(O)c(O)c([N+](=O)[O-])c2)cc1 [Compound 1, tolcapone, reference compound]
[1]; 4 hours after 15mpk ip
  CSF: BLQ
  Free Brain: BLQ
[2]
  brain penetration (in words): low but measurable levels in the brain
[3]
  hepatic toxicity (in words): associated with hepatic toxicity

## CCN(CC)C(=O)/C(C#N)=C/c1cc(O)c(O)c([N+](=O)[O-])c1 [Compound 2, entacapone]
[2]
  brain penetration (in words): negligible brain penetration

## Cc1c(Cl)c(C)[n+]([O-])c(Cl)c1-c1noc(-c2cc(O)c(O)c([N+](=O)[O-])c2)n1 [Compound 3, opicapone]
[2]
  brain penetration (in words): negligible brain penetration

## Oc1cccc2cccnc12 [Compound 4, 8-hydroxyquinoline, reference compound]
Human MB-COMT
  MB-COMT inhibition / potency (in words): abolished MB-COMT inhibition

## O=S(=O)(c1ccc(O)c2ncccc12)C1CCCC1 [Compound 11, 5-(Cyclopentylsulfonyl)quinoline-8-ol]
Rat pharmacokinetics
  clearance: 26 mL/min/kg

## O=S(=O)(c1ccc(O)c2ncccc12)N1CCCC1 [Compound 12, 5-(Pyrrolidin-1-ylsulfonyl)quinoline-8-ol]
Rat hepatocytes
  Hepatocyte Stability (Rat): 177 μL/min/10^6 cells
  metabolic stability / clearance in rat hepatocytes (in words): Poor metabolic stability

## O=S(=O)(c1ccc(O)c2ncccc12)N1CCC(c2ccc(F)cc2)C1 (centres unmarked) [Compound 13, 5-((3-(4-Fluorophenyl)pyrrolidin-1-yl)sulfonyl)quinoline-8-ol]
Rat hepatocytes
  metabolic stability / clearance in rat hepatocytes (in words): Poor metabolic stability

## COc1ccc(S(=O)(=O)N2CCCC2)c2cccnc12 [Compound 14, 8-Methoxy-5-(pyrrolidin-1-yulsulfonyl)quinoline]
Human MB-COMT
  MB-COMT inhibition / potency (in words): no appreciable inhibition of MB-COMT

## CCS(=O)(=O)c1ccc(O)c2ncccc12 [Compound 15, 5-(Ethylsulfonyl)quinoline-8-ol]
Rat hepatocytes
  Hepatocyte Stability (Rat): 39 μL/min/10^6 cells
  metabolic stability / clearance in rat hepatocytes (in words): high hepatocyte clearance
[4]
  overall exposure in mouse (in words): low overall exposure

## O=S(=O)(c1ccc(O)c2ncccc12)N1CCCC1Cc1ccccc1 (centres unmarked) [Compound 16, 5-((2-Benzylpyrrolidin-1-yl)sulfonyl)quinoline-8-ol]
Rat hepatocytes
  Hepatocyte Stability (Rat): 228 μL/min/10^6 cells
  metabolic stability / clearance in rat hepatocytes (in words): high hepatocyte clearance
[4]
  overall exposure in mouse (in words): low overall exposure

## O=S(=O)(c1ccc(C(F)(F)F)cc1)c1ccc(O)c2ncccc12 [Compound 17, 5-((4-(Trifluoromethyl)phenyl)sulfonyl)quinolin-8-ol]
Rat hepatocytes
  Hepatocyte Stability (Rat): 46 μL/min/10^6 cells
  metabolic stability / clearance in rat hepatocytes (in words): high hepatocyte clearance

## O=S(=O)(c1ccc(C(F)(F)F)cc1)c1cc(F)c(O)c2ncccc12 [Compound 18, 7-Fluoro-5-((4-(trifluoromethyl)phenyl)sulfonyl)quinolin-8-ol]
Rat hepatocytes
  Hepatocyte Stability (Rat): 12 μL/min/10^6 cells
Rat pharmacokinetics
  clearance: 13 mL/min/kg

## O=S(=O)(c1ccc(F)cc1)c1cc(Cl)c(O)c2ncccc12 [Compound 19, 7-Chloro-5-((4-fluorophenyl)sulfonyl)quinolin-8-ol]
Rat hepatocytes
  Hepatocyte Stability (Rat): 4 μL/min/10^6 cells
Rat pharmacokinetics
  rat PK profile (in words): very low clearance and long half-life
  clearance: 0.31 mL/min/kg

## O=S(=O)(c1ccc(F)cc1)c1cc(F)c(O)c2ncccc12 [Compound 20, 7-Fluoro-5-((4-fluorophenyl)sulfonyl)quinolin-8-ol]
Rat hepatocytes
  Hepatocyte Stability (Rat): 15 μL/min/10^6 cells
Rat pharmacokinetics
  clearance: 12 mL/min/kg
P-glycoprotein
  P-gp substrate (in words): not substrates for the transporter
[1]
  concentration at 4 h: 59 nM
[5]
  Non-specific binding to CSF (bound): 51–57%

## Cc1ccc(S(=O)(=O)c2cc(F)c(O)c3ncccc23)cc1 [Compound 21, 7-Fluoro-5-tosylquinolin-8-ol]
Rat hepatocytes
  Hepatocyte Stability (Rat): 36 μL/min/10^6 cells
Rat pharmacokinetics
  clearance: 27 mL/min/kg

## Cc1ccc(S(=O)(=O)c2cc(Cl)c(O)c3ncccc23)cc1 [Compound 22, 7-Chloro-5-tosylquinolin-8-ol]
Rat hepatocytes
  Hepatocyte Stability (Rat): 78 μL/min/10^6 cells
Rat pharmacokinetics
  clearance: 25 mL/min/kg
P-glycoprotein
  P-gp substrate (in words): not substrates for the transporter

## Cc1ccc(S(=O)(=O)c2cc(Br)c(O)c3ncccc23)cc1 [Compound 23, 7-Bromo-5-tosylquinolin-8-ol]
Human MB-COMT
  MB-COMT inhibition / potency (in words): reduced MB-COMT potency

## O=S(=O)(c1cc(F)c(O)c2ncccc12)C1CCCC1 [Compound 25, 5-(Cyclopentylsulfonyl)-7-fluoroquinolin-8-ol]
Rat hepatocytes
  Hepatocyte Stability (Rat): 19 μL/min/10^6 cells
Rat pharmacokinetics
  rat PK profile (in words): good pharmacokinetics
  clearance: 0.62 mL/min/kg
[1]
  concentration at 4 h: 139 nM
[6]
  HVA decrease, significance versus vehicle (in words): statistically significant difference
[5]
  Non-specific binding to CSF (bound): 51–57%

## O=S(=O)(c1cc(Cl)c(O)c2ncccc12)C1CCCC1 [Compound 26, 7-Chloro-5-(cyclopentylsulfonyl)quinolin-8-ol]
Rat hepatocytes
  Hepatocyte Stability (Rat): 18 μL/min/10^6 cells
Rat pharmacokinetics
  rat PK profile (in words): very low clearance and long half-life

## O=S(=O)(c1cc(F)c(O)c2ncccc12)N1CCCC1 [Compound 28, 7-Fluoro-5-(pyrrolidin-1-ylsulfonyl)quinolin-8-ol]
Rat hepatocytes
  Hepatocyte Stability (Rat): 21 μL/min/10^6 cells
Rat pharmacokinetics
  rat PK profile (in words): good pharmacokinetics
  clearance: 11 mL/min/kg
[1]
  concentration at 4 h: 77 nM
[6]
  HVA decrease, significance versus vehicle (in words): statistically significant difference
[5]
  Non-specific binding to CSF (bound): 51–57%
P-gp
  substrate or inhibitor of P-gp (in words): not found to be a substrate or an inhibitor
BCRP
  substrate or inhibitor of BCRP (in words): not found to be a substrate or an inhibitor
MRP2
  substrate or inhibitor of MRP2 (in words): not found to be a substrate or an inhibitor

## O=S(=O)(c1cc(Cl)c(O)c2ncccc12)N1CCCC1 [Compound 29, 7-Chloro-5-(pyrrolidin-1-ylsulfonyl)quinolin-8-ol]
Rat hepatocytes
  Hepatocyte Stability (Rat): 14 μL/min/10^6 cells
Rat pharmacokinetics
  rat PK profile (in words): very low clearance and long half-life
  clearance: 1 mL/min/kg

## Cc1cc(S(=O)(=O)N2CCCC2)c2cccnc2c1O [Compound 30, 7-Methyl-5-(pyrrolidin-1-ylsulfonyl)quinolin-8-ol]
Human MB-COMT
  MB-COMT inhibition / potency (in words): tolerated
Rat hepatocytes
  Hepatocyte Stability (Rat): 103 μL/min/10^6 cells
  metabolic stability / clearance in rat hepatocytes (in words): no impact on clearance
